Source: PubChem BioAssay
Sampled rows, rich in hits. Any-hit rate of the full collection: about 2.5%.
MC4R antag cAMP: antagonists of human melanocortin 4 receptor (MC4R) | P32245 | MC4R-expressing cells, MTII-stimulated cAMP, LANCE TR-FRET | inhibition, % at 6.5 µM | actives 0.48% (n = 360,000) | AID 540295;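 active = inhibition above its plate's cutoff, the mean of tested wells on that plate plus 3 SD, cut at about 29% in these data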;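 note: 0% = Melanotan II alone and 100% = Melanotan II plus saturating MCL0020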
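Material – human MC4R-expressing U2OS cells · Repeats – no replicates · Detection – TR-FRET with Eu-cAMP and labeled anti-cAMP, 671 nm · Times – compound 30 min, challenge 1 h, detection 1 h · Compound – single nominal compound dose of 6.5 µM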
NR1D1 modulator: Rev-erb alpha (human) modulation | P20393 | Rev-erbα–FITC-DNA binding, fluorescence polarization, 90 min | activity, % at 10 µM | actives 0.79% (n = 370,000);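 active = activity above about 14%, limit read from the data; passing the limit was not always enough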;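 note: 0% = DMSO wells with 35 nM protein and 100% = DMSO wells with 750 nM protein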
PG9 Ab binder: small molecules binding HIV-1 gp120 antibody PG9; actives 0.43% (n = 360,000); inhibition, % at 6.7 µM; TR-FRET gp120-PG9 antibody binding; in the data active = inhibition above about 8.5%
NTR1 ag: activates human neurotensin receptor 1 | P30989 | NTR1-U2OS beta-arrestin-GFP spot imaging, agonist mode | activation, % at 20 µM | actives 0.17% (n = 330,000);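 active = activation at or above 40% of the spot to cytoplasm intensity ratio, with at least 20 cells analyzed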;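 note: 0% = DMSO without peptide and 100% = 100 nM NTR1 peptide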
Target sequence (P30989 whole entry, looked up): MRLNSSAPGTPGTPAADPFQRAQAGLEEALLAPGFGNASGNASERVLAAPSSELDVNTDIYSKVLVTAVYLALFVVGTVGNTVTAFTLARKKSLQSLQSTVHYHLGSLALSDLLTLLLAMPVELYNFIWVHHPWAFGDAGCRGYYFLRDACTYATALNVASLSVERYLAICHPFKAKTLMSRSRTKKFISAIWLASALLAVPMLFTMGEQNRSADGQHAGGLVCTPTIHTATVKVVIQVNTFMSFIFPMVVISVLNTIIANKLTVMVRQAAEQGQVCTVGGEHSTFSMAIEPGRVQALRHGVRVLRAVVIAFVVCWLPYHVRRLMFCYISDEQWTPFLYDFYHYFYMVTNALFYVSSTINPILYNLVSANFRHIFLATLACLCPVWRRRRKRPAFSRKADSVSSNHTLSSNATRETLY
MC4R ag barr: activates human MC4R beta-arrestin recruitment; U2OS MC4R beta-arrestin complementation, luminescence; percent of melanotan II response, DMSO zero; activation, % at 8.9 µM; actives 0.98% (n = 360,000);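 active = activation above a per-plate cutoff, the mean activation of sample wells on that plate plus 3 SD, cut at about 8% in these data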
PG9 binder conf: confirmation of small molecules binding HIV-1 gp120 antibody PG9 | actives 90% (n = 1,500) | AID 651571 | shares compounds with PG9 Ab binder | TR-FRET PG9 antibody binding, biochemical | inhibition, % at 6.7 µM; in the data active = inhibition above about 9%
PGV04 Ab binding: binds control antibody PGV04 in PG9 binder counter-screen. TR-FRET PGV04 antibody-gp120 binding, biochemical. shares compounds with PG9 Ab binder. actives 95% (n = 1,500). AID 651604. inhibition, % at 6.7 µM; in the data active = inhibition above about 9.5%
PG9 binder DR: small molecules binding HIV-1 gp120 antibody PG9 | 95 tested, under 10 active | IC50, µM | AID 651848 | shares compounds with PG9 Ab binder | TR-FRET PG9 antibody-gp120 binding inhibition; in the data active = IC50 below about 10 µM
PGV04 binding DR: counter-screen for PG9 binders: binding to control antibody PGV04; shares compounds with PG9 Ab binder; AID 651937; actives 20% (n = 95); TR-FRET binding to control antibody PGV04; IC50, µM
PG126 DR counter: PG126 binding, dose response counter-screen; AID 651939; actives 20% (n = 95); shares compounds with PG9 Ab binder; TR-FRET binding to antibody PG126, counterscreen; IC50, µM
* = called active by the depositor; i = inactive; . = not tested or not shown. Cut-off read from the data, not from the text of the source, unless noted: active = IC50 below about 9 µM; inactive = the rest.

SMILES	MC4R antag cAMP	NR1D1 modulator	PG9 Ab binder	NTR1 ag	MC4R ag barr	PG9 binder conf	PGV04 Ab binding	others
CCOC(=O)N1CCN(C(=O)C[C@H]2C(=O)N(CCCOC)C3=CCCC[C@@]32C(=O)OCC)CC1	.	0	.	.	.	.	.
Cc1ccc(C(=O)C2=C(O)C(=O)N(Cc3cccnc3)C2c2ccc(OC(C)C)cc2)o1 (stereo not drawn)	1	2	35*	2	-2	44*	50*
COc1cccc(C2C(C(=O)c3ccc(C)o3)=C(O)C(=O)N2c2cc(C)on2)c1 (stereo not drawn)	10	-5	8.7*	0	-1	17*	22*
N#Cc1c(N2CCCCC2)nc(N)c2c(N)nc3c(c12)CC(CCl)O3 (stereo not drawn)	20	-2	21*	2	4	23*	35*
CC(=O)c1sc(NC(=O)C(C)C)nc1C	11	-2	48*	2	0	46*	64*
O=C(CCOc1ccccc1)Nc1ccc(Br)cc1	24	-8	0	1	0	.	.
Cc1ccc(NC(=O)Cn2cc(S(=O)(=O)c3ccc(C)cc3)c(=O)c3cc(F)ccc32)cc1	10	18	13*	5	1	36*	62*
COc1cc(C=C2C(=O)c3ccccc3C2=O)cc(OC)c1OC	6	4	0	2	-1	.	.
CC(=O)Nc1ccc(S(=O)(=O)Nc2nc3ccccc3nc2Cl)cc1	9	2	17*	0	-1	25*	32*
O=C(Nc1nc2ccccc2c(=O)s1)c1ccc(F)cc1Cl	-12	-4	71*	7	-2	60*	77*
O=C1N(Cc2cccc(Cl)c2)C[C@@H]2C[C@@H](c3cccn3-c3cccnc3)N3CCC[C@@]123	-6	-2	17*	0	-3	10*	19*
COc1ccc(C2NC(=O)c3sc4nc(C)c(C(C)=O)c(-c5ccc(Cl)cc5)c4c3N2)cc1 (stereo not drawn)	-10	3	9.3*	4	4	22*	40*
Cc1ccc(NC(=O)COC(=O)c2ccc(-n3cccn3)cc2)cc1C	4	-8	13*	-1	-1	18*	29*
COc1ccc(C(C(=O)NC2CCCC2)N2CCc3ccccc32)cc1 (stereo not drawn)	2	3	12*	1	0	25*	34*
CCCc1nc(SCC(=O)NC2CCCC2)c2ccccc2n1	8	1	0	-2	-2	.	.
Cc1ccc(C)c(NC(=O)c2cccc3c2-c2ccccc2C3=O)c1	.	-2	.	.	.	.	.
C[C@H]1[C@@H](OC(=O)N2CCCC2)CC[C@@]23CCCN2C(=O)CCC[C@@H]13	.	0	.	.	.	.	.
Cc1cccc(NC(=O)CSc2cccc[n+]2[O-])c1C	-2	-8	16*	4	-2	9.3*	11*
O=C(CSc1nnc(-c2ccccc2)n1-c1ccc(Cl)cc1)Nc1cccc2ccccc12	.	-2	.	.	.	.	.
COc1ccc(/C(O)=C2/C(=O)C(=O)N(CCN(C)C)C2c2cccnc2)cc1C (stereo not drawn)	-2	2	13*	-1	2	22*	28*
Cc1cc(C)c2nc(SCC(=O)NC(=O)c3cccn3C)cc(C)c2c1	-2	20	15*	15	1	13*	27*
Brc1ccc(-c2csc(N3CCNCC3)n2)cc1	.	0	.	.	.	.	.
CCOC(=O)C1=NOC(C(=O)NC2CCCC2)(C(=O)C2CC2)C1 (stereo not drawn)	.	0	.	.	.	.	.
CC(=O)Nc1cc(-c2cccc(NS(C)(=O)=O)c2)cn2c(-c3cccc(C(F)(F)F)c3)cnc12	12	-3	-2	.	0	.	.
COc1ccc2oc(C(=O)Nc3nc(C)cs3)c(C)c2c1	-1	2	8.8*	3	2	13*	17*
SMILES	MC4R antag cAMP	NR1D1 modulator	PG9 Ab binder	NTR1 ag	MC4R ag barr	PG9 binder conf	PGV04 Ab binding	others
Cc1ccccc1NC(=O)O[C@H]1CC[C@@]23CCCN2C(=O)CCC[C@H]3[C@H]1C	.	1	.	.	.	.	.
CCCCC1=CC2=C(c3ccco3)C(=O)C(C)(OC(=O)c3ccc(OC)cc3)C(=O)C2=CN1C(CO)CO (stereo not drawn)	4	-9	13*	0	-2	14*	17*
CCOC(=O)c1ccc(N/C=C/C(=O)c2ccccc2)cc1	7	1	-3	-1	-1	.	.
O=C(C1CCCN1S(=O)(=O)c1cccc2ccccc12)N1CCN(c2ccccc2)CC1 (stereo not drawn)	.	-1	.	.	.	.	.
Cc1cc(N2C(=O)C(O)=C(C(=O)c3cc4ccccc4o3)C2c2cccc(Br)c2)no1 (stereo not drawn)	15	4	38*	-1	2	43*	56*
N#Cc1c(-c2ccncc2)cc(-c2ccc(F)cc2)nc1N	14	13	33*	0	1	8.9*	26*
O=C(c1ccccc1)N1CCC2CCN(S(=O)(=O)c3ccccc3)CC21 (stereo not drawn)	.	2	2	.	.	.	.
Cc1onc(-c2ccccc2)c1C(=O)Nc1ccccc1N1CCOCC1	6	1	1	2	-1	.	.
COc1ccc(S(=O)(=O)N2CCCCCC2)cc1NC(=O)c1ccccc1	3	1	0	0	-1	.	.
C[C@H]1CCC/C=C/C(=O)c2c(cc(O)c(Cl)c2O)CC(=O)O1	.	-3	.	.	.	.	.
CCOC(=O)c1cc2sc(C)cc2n1CC(=O)Nc1cccc(C)c1C	1	5	11*	0	-1	11*	17*
N#Cc1c(NC(=O)CCC(=O)O)sc2c1CCCCC2	19	1	0	1	3	.	.
CCCCN1CCN(C2=Nc3ccccc3Sc3ccccc32)CC1	.	0	.	.	.	.	.
CC(C)(C)Cc1nnc(NS(=O)(=O)c2ccccc2)s1	9	3	9.0*	-1	-1	11*	17*
Cc1ccc(-c2nn(-c3ccccc3)cc2C(=O)OCC(=O)Nc2ncc(Cl)cc2Cl)cc1	2	18	20*	2	0	12*	27*
O=S1(=O)CC2c3ccccc3CN2CN1Cc1ccc(F)cc1 (stereo not drawn)	.	2	.	.	.	.	.
